Common to all, as to format: functional
Assay [1] concerns Rattus norvegicus. Briefly: Compound was tested for inhibition of cholesterol biosynthesis in rats by intravenous (iv) dosing. The procedure, abridged:
(§1)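 Fasted rats, dosed orally or intravenously as the line states; the read-out is inhibition of cholesterol biosynthesis from acetate.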

The subject of assay [2] is Rattus norvegicus. Briefly: Compound was tested for inhibition of cholesterol biosynthesis in rats by oral dosing (po). The procedure, abridged: as §1
The species named for assay [3] is Rattus norvegicus. Briefly: (§2) Esterase susceptibility was determined from the initial rate of aldehyde release upon incubation of the prodrug with homogenized rat small intestinal mucosa relative to compound 9.
For assay [4], the system named is Rattus norvegicus. Briefly: Compound was tested for inhibition of cholesterol biosynthesis in rats by intravenous (iv) dose of 22 uM/Kg. The procedure, abridged:
as §1

Assay [5] has as its system Rattus norvegicus. Briefly: Compound was tested for inhibition of cholesterol biosynthesis in rats by oral dose of 28 uM/Kg. The settings on record: at 28 µmol/kg.
The test system of assay [6] is Rattus norvegicus. Briefly: Compound was tested for inhibition of cholesterol biosynthesis in rats by intravenous (iv) dose of 4 uM/Kg. The procedure, abridged: as §1
The species entered for assay [7] is Rattus norvegicus. The description is as §2. The procedure, abridged:
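A rat intestinal mucosal esterase preparation was incubated with 200 μM prodrug in 20 mM Tris, pH 7.0, at 37 °C. Timed aliquots were quenched with 0.5 M sodium acetate, pH 3.8. Released aldehyde was measured colorimetrically with methylbenzothiazolinehydrazone/ferric chloride (A625) against an aldehyde standard curve. Initial rate is given as pmol aldehyde/min per esterase unit, normalised to a reference prodrug.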
This is another data set of the same source.

Structures are written as SMILES.

A word on the ED50: it is the dose at which the effect has come halfway, by size or by number of responders. Lower therefore signals an effect at a small dose. As for `CCCCCCC(=O)OCOP(=O)(OCOC(=O)CCCCCC)C(CCC/C=C(\C)CC/C=C(\C)CCC=C(C)C)S(=O)(=O)[O-].[K+]` (centres undefined), the median effective dose (ED50) came to 0.18 µmol/kg in assay [1] and 14 µmol/kg in assay [2]. Besides, the Relative esterase susceptibility in assay [3] amounted to 6.5.

With `CC(C)=CCC/C(C)=C/CC/C(C)=C/CCCC(P(=O)(OCOC(=O)c1ccccc1)OCOC(=O)c1ccccc1)S(=O)(=O)[O-].[K+]` (centres undefined), the ED50 was 1.5 µmol/kg in assay [1] and 15 µmol/kg in assay [2]. In addition, the Relative esterase susceptibility in assay [3] turned out to be 1.5.

A word on the Inhibition: it is the change of the read-out against control, counted positive when it falls. Regarding `CC(C)=CCC/C(C)=C/CC/C(C)=C/CCCC(P(=O)(OCOC(=O)C(C)(C)C)OCOC(=O)C(C)(C)C)S(=O)(=O)[O-].[K+]` (centres undefined), the Inhibition in assay [4] is recorded as -40%. The same molecule displayed a 50% effective dose (ED50) in assay [2] of 3.9 µmol/kg. Besides, the Relative esterase susceptibility in assay [3] worked out at 1.

As to `CC(C)=CCC/C(C)=C/CC/C(C)=C/CCCC(P(=O)(OC(C)OC(=O)c1ccccc1)OC(C)OC(=O)c1ccccc1)S(=O)(=O)[O-].[K+]` (centres undefined), in assay [5], the Inhibition is -33%. For the same molecule, the Relative esterase susceptibility in assay [3] is 0.21.

Turning to `CC(C)=CCC/C(C)=C/CC/C(C)=C/CCCC(P(=O)(O)O)S(=O)(=O)O` (centres undefined), the ED50 in assay [1] came out at 0.25 µmol/kg; in assay [2] it was 16.5 µmol/kg.

The molecule `CCC(=O)OC(C)OP(=O)(OC(C)OC(=O)CC)C(CCCc1cccc(Oc2ccccc2)c1)S(=O)(=O)[O-].[K+]` (centres undefined) showed a median effective dose (ED50) in assay [2] of 12.6 µmol/kg. Besides, in assay [3], the Relative esterase susceptibility is recorded as 17.

As for `CCC(=O)OC(C)OP(=O)(OC(C)OC(=O)CC)C(CCC/C=C(\C)CC/C=C(\C)CCC=C(C)C)S(=O)(=O)[O-].[K+]` (centres undefined), the ED50 in assay [1] was found to be 7 µmol/kg; in assay [2] it was 11.6 µmol/kg. Moreover, the Relative esterase susceptibility in assay [3] was 1.7.

In the case of `O=P(O)(O)C(CCCc1cccc(Oc2ccccc2)c1)S(=O)(=O)O` (centres undefined), the 50% effective dose (ED50) in assay [1] was 0.2 µmol/kg; in assay [2], 19.5 µmol/kg.

On to `CCC(=O)OC(OP(=O)(OC(OC(=O)CC)C(C)C)C(CCCc1cccc(Oc2ccccc2)c1)S(=O)(=O)O)C(C)C` (centres undefined), for which, in assay [2], the ED50 was determined as 7.9 µmol/kg.

Molecule `CCC(=O)OC(CC)OP(=O)(OC(CC)OC(=O)CC)C(CCCc1cccc(Oc2ccccc2)c1)S(=O)(=O)O` (centres undefined) returned a 50% effective dose (ED50) in assay [2] of 10.9 µmol/kg.

In the case of `CC(C)=CCC/C(C)=C/CC/C(C)=C/CCCC(P(=O)(OCOC(=O)CC1CCCCC1)OCOC(=O)CC1CCCCC1)S(=O)(=O)[O-].[K+]` (centres undefined), the Inhibition in assay [6] is -35%. This molecule also returned an ED50 in assay [2] of 4.1 µmol/kg. Further, the Relative esterase susceptibility in assay [3] is 0.49.

Molecule `CC(OC(=O)C(C)(C)C)OP(=O)(OC(C)OC(=O)C(C)(C)C)C(CCCc1cccc(Oc2ccccc2)c1)S(=O)(=O)[O-].[K+]` (centres undefined) showed an ED50 in assay [2] of 12.8 µmol/kg. Besides, in assay [3], the Relative esterase susceptibility was 0.45.

For the molecule `CCC(=O)OC(OP(=O)(OC(OC(=O)CC)C(C)C)C(CCC/C=C(\C)CC/C=C(\C)CCC=C(C)C)S(=O)(=O)[O-])C(C)C.[K+]` (centres undefined), the Inhibition in assay [5] is on record as -43%. The Relative esterase susceptibility in assay [3] came out at 1.1.

For `CC(C)(C)C(=O)OCOP(=O)(OCOC(=O)C(C)(C)C)C(CCCc1cccc(Oc2ccccc2)c1)S(=O)(=O)[O-].[K+]` (centres undefined), the ED50 in assay [1] is 1.7 µmol/kg; in assay [2], 3.5 µmol/kg. Further, the Relative esterase susceptibility in assay [3] came to 15.

`CC(C)=CCC/C(C)=C/CC/C(C)=C/CCCC(P(=O)(OCOC(=O)C(C)C)OCOC(=O)C(C)C)S(=O)(=O)[O-].[K+]` (centres undefined): in assay [7], the Relative esterase susceptibility is reported as 8.1. For the same molecule, the ED50 in assay [1] came to 1.7 µmol/kg; in assay [2], 18.8 µmol/kg.

For the molecule `CC(C)=CCC/C(C)=C/CC/C(C)=C/CCCC(P(=O)(OC(C)OC(=O)C(C)(C)C)OC(C)OC(=O)C(C)(C)C)S(=O)(=O)[O-].[K+]` (centres undefined), in assay [5], the Inhibition is -35%. Also, in assay [3], the Relative esterase susceptibility amounted to 0.2.

`CC(C)C(=O)OC(OP(=O)(OC(OC(=O)C(C)C)C(C)C)C(CCCc1cccc(Oc2ccccc2)c1)S(=O)(=O)[O-])C(C)C.[K+]` (centres undefined): the Inhibition in assay [5] is recorded as -45%.

Turning to `CC(OC(=O)C(C)C)OP(=O)(OC(C)OC(=O)C(C)C)C(CCCc1cccc(Oc2ccccc2)c1)S(=O)(=O)O` (centres undefined), in assay [2], the 50% effect level (ED50) was put at a dose of 10.1 µmol/kg.

The record behind these values is ChEMBL document CHEMBL1129471, “Orally active squalene synthase inhibitors: bis((acyloxy)alkyl) prodrugs of the alpha-phosphonosulfonic acid moiety” (J Med Chem, 1996).
